From ChEMBL document CHEMBL1124493, “Synthesis and tumor uptake of 5-82Br- and 5-131I-labeled 5-halo-1-(2-fluoro-2-deoxy-beta-D-ribofuranosyl)uracils” (J Med Chem, 1989)
Blank lines part the entries; values can stand above or below the molecule they belong to.

Columns and labels:
[1] = system: Mus musculus; test: Biodistribution of intravenously injected [82Br]-labeled compound in spleen of BDF1 female mice bearing subcutaneous Lewis lung carcinoma after 8 hours; type: ADME, organism-based; conditions: in vivo, iv
[2] = system: Mus musculus; test: Biodistribution of intravenously injected [82Br]-labeled compound in lung of BDF1 female mice bearing subcutaneous Lewis lung carcinoma after 2 hours; type: ADME, organism-based; conditions: in vivo, iv
Method in brief: (§1)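 Female BDF1 mice with subcutaneous Lewis lung carcinoma given an iv injection of [82Br]-labelled nucleoside, 47-130 μg carrying 20-60 kBq 82Br. Tissues were excised, weighed wet and γ-counted. Values are percent injected dose per gram of wet tissue, mean ± standard deviation of six animals, with organ-to-tumour ratios derived.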

[3] = system: Mus musculus; test: Biodistribution of intravenously injected [82Br]-labeled compound in tumor of BDF1 female mice bearing subcutaneous Lewis lung carcinoma after 4 hr; type: ADME, organism-based; conditions: in vivo, iv
[4] = system: Mus musculus; test: Biodistribution of intravenously injected [82Br]-labeled compound in liver of BDF1 female mice bearing subcutaneous Lewis lung carcinoma after 0.50 hours; type: ADME, organism-based; conditions: in vivo, iv, 0.5 h; method in brief: as §1
[5] = system: Mus musculus; test: Biodistribution of intravenously injected [82Br]-labeled compound in lung of BDF1 female mice bearing subcutaneous Lewis lung carcinoma after 1 hours; type: ADME, organism-based; conditions: in vivo, iv; method in brief: as §1
[6] = system: Mus musculus; test: Biodistribution of intravenously injected [82Br]-labeled compound in heart of BDF1 female mice bearing subcutaneous Lewis lung carcinoma after 8 hours; type: ADME, organism-based; conditions: in vivo, iv; method in brief: as §1
[7] = system: Mus musculus; test: Biodistribution of intravenously injected [82Br]-labeled compound in blood of BDF1 female mice bearing subcutaneous Lewis lung carcinoma after 24 hours; type: ADME, organism-based; conditions: in vivo, iv
Method in brief: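 82Br-labeled nucleoside given intravenously to female BDF1 mice bearing subcutaneous Lewis lung carcinoma, at 47-130 μg carrying 20-60 kBq. Mice sacrificed at each time point. Wet-weighed tissues γ-counted. Values are percent injected dose per gram wet tissue, mean ± SD, n = 6.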

[8] = system: Mus musculus; test: Biodistribution of intravenously injected [82Br]-labeled compound in tumor of BDF1 female mice bearing subcutaneous Lewis lung carcinoma after 0.25 hours; type: ADME, organism-based; conditions: in vivo, iv
[9] = system: Mus musculus; test: Biodistribution of intravenously injected [82Br]-labeled compound in gut of BDF1 female mice bearing subcutaneous Lewis lung carcinoma after 4 hours; type: ADME, organism-based; conditions: in vivo, iv; method in brief: as §1
[10] = system: Mus musculus; test: Biodistribution of intravenously injected [82Br]-labeled compound in skin of BDF1 female mice bearing subcutaneous Lewis lung carcinoma after 2 hours; type: ADME, organism-based, Zone of skin; conditions: in vivo, iv; method in brief: as §1
[11] = system: Mus musculus; test: Biodistribution of intravenously injected [82Br]-labeled compound in stomach of BDF1 female mice bearing subcutaneous Lewis lung carcinoma after 0.50 hours; type: ADME, organism-based; conditions: in vivo, iv, 0.5 h
[12] = system: Mus musculus; test: Biodistribution of intravenously injected [82Br]-labeled compound in muscle of BDF1 female mice bearing subcutaneous Lewis lung carcinoma after 0.5 hours; type: ADME, organism-based, Muscle tissue; conditions: in vivo, iv; method in brief: as §1
[13] = system: Mus musculus; test: Biodistribution of intravenously injected [82Br]-labeled compound in liver of BDF1 female mice bearing subcutaneous Lewis lung carcinoma after 4 hours; type: ADME, organism-based; conditions: in vivo, iv; method in brief: as §1
[14] = organism: Mus musculus; test: Urinary [131I]- compound observed in BDF1 female mice bearing lewis lung tumor after 24 hr of injected [131I]-compound; type: functional, tissue-based; conditions: Urine
[15] = system: Mus musculus; test: Biodistribution of intravenously injected [131I]-labeled compound in blood of BDF1 female mice bearing subcutaneous Lewis lung carcinoma after 0.25 hours; type: ADME, organism-based; conditions: in vivo, iv
Method in brief: (§2)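 Female BDF1 mice bearing subcutaneous Lewis lung carcinoma received a single intravenous dose of 0.5-1.8 μg of the 131I-labeled nucleoside (55-110 kBq). They were sacrificed at set times, and tissues were weighed wet and γ-counted. Activity is expressed as percent of injected dose per gram of wet tissue, given as mean ± standard deviation for six animals.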

[16] = system: Mus musculus; test: Biodistribution of intravenously injected [131I]-labeled compound in skin of BDF1 female mice bearing subcutaneous Lewis lung carcinoma after 1 hours; type: ADME, organism-based, Zone of skin; conditions: in vivo, iv
Method in brief: (§3)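 Female BDF1 mice with subcutaneous Lewis lung carcinoma given i.v. 0.5-1.8 μg of 131I-labeled nucleoside (55-110 kBq). Killed at set times. Tissues weighed wet and γ-counted. Radioactivity expressed as percent injected dose per gram wet tissue, mean ± SD of six animals.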

[17] = system: Mus musculus; test: Biodistribution of intravenously injected [131I]-labeled compound in lung of BDF1 female mice bearing subcutaneous Lewis lung carcinoma after 24 hours; type: ADME, organism-based; conditions: in vivo, iv; method in brief: as §2
[18] = system: Mus musculus; test: Biodistribution of intravenously injected [131I]-labeled compound in kidney of BDF1 female mice bearing subcutaneous Lewis lung carcinoma after 4 hours; type: ADME, organism-based; conditions: in vivo, iv; method in brief: as §2
[19] = organism: Mus musculus; test: Urinary [131I]5-iodouracil observed in BDF1 female mice bearing lewis lung tumor after 2-3 h of injected [131I]-compound; type: functional, tissue-based; conditions: Urine
[20] = organism: Mus musculus; test: Urinary [131I]- compound observed in BDF1 female mice bearing lewis lung tumor after 0-0.5 h of injected [131I]-compound; type: functional, tissue-based; conditions: Urine
[21] = organism: Mus musculus; test: Other urinary compounds observed in BDF1 female mice bearing lewis lung tumor after 2-3 hr of injected [131I]-compound; type: functional, tissue-based; conditions: Urine
[22] = system: Mus musculus; test: Biodistribution of intravenously injected [131I]-labeled compound in bone of BDF1 female mice bearing subcutaneous Lewis lung carcinoma after 2 hours; type: ADME, organism-based, Bone element; conditions: in vivo, iv; method in brief: as §2
[23] = organism: Mus musculus; test: Other urinary compounds observed in BDF1 female mice bearing lewis lung tumor after 24 hr of injected [131I]-compound; type: functional, tissue-based; conditions: Urine
[24] = system: Mus musculus; test: Biodistribution of intravenously injected [131I]-labeled compound in muscle of BDF1 female mice bearing subcutaneous Lewis lung carcinoma after 2 hours; type: ADME, organism-based, Muscle tissue; conditions: in vivo, iv; method in brief: as §3
[25] = system: Mus musculus; test: Biodistribution of intravenously injected [131I]-labeled compound in blood of BDF1 female mice bearing subcutaneous Lewis lung carcinoma after 2 hours; type: ADME, organism-based; conditions: in vivo, iv; method in brief: as §2
[26] = system: Mus musculus; test: Biodistribution of intravenously injected [131I]-labeled compound in tumor of BDF1 female mice bearing subcutaneous Lewis lung carcinoma after 1 hours; type: ADME, organism-based; conditions: in vivo, iv; method in brief: as §3
[27] = system: Mus musculus; test: Biodistribution of intravenously injected [131I]-labeled compound in tumor of BDF1 female mice bearing subcutaneous Lewis lung carcinoma after 0.25 hours; type: ADME, organism-based; conditions: in vivo, iv; method in brief: as §3
[28] = system: Mus musculus; test: Biodistribution of intravenously injected [131I]-labeled compound in bone of BDF1 female mice bearing subcutaneous Lewis lung carcinoma after 0.5 hours; type: ADME, organism-based, Bone element; conditions: in vivo, iv; method in brief: as §2
[29] = system: Mus musculus; test: Biodistribution of intravenously injected [131I]-labeled compound in kidney of BDF1 female mice bearing subcutaneous Lewis lung carcinoma after 8 hours; type: ADME, organism-based; conditions: in vivo, iv; method in brief: as §2
[30] = system: Mus musculus; test: Biodistribution of intravenously injected [131I]-labeled compound in lung of BDF1 female mice bearing subcutaneous Lewis lung carcinoma after 0.5 hours; type: ADME, organism-based; conditions: in vivo, iv; method in brief: as §2
[31] = system: Mus musculus; test: Biodistribution of intravenously injected [131I]-labeled compound in bone of BDF1 female mice bearing subcutaneous Lewis lung carcinoma after 4 hours; type: ADME, organism-based, Bone element; conditions: in vivo, iv; method in brief: as §2
[32] = system: Mus musculus; test: Biodistribution of intravenously injected [131I]-labeled compound in stomach of BDF1 female mice bearing subcutaneous Lewis lung carcinoma after 0.50 hours; type: ADME, organism-based; conditions: in vivo, iv, 0.5 h; method in brief: as §3
[33] = system: Mus musculus; test: Biodistribution of intravenously injected [131I]-labeled compound in tumor of BDF1 female mice bearing subcutaneous Lewis lung carcinoma after 8 hours; type: ADME, organism-based; conditions: in vivo, iv; method in brief: as §3
[34] = system: Mus musculus; test: Biodistribution of intravenously injected [131I]-labeled compound in bone of BDF1 female mice bearing subcutaneous Lewis lung carcinoma after 0.25 hours; type: ADME, organism-based, Bone element; conditions: in vivo, iv; method in brief: as §2
[35] = system: Mus musculus; test: Biodistribution of intravenously injected [131I]-labeled compound in kidney of BDF1 female mice bearing subcutaneous Lewis lung carcinoma after 1 hours; type: ADME, organism-based; conditions: in vivo, iv; method in brief: as §2
[36] = system: Mus musculus; test: Biodistribution of intravenously injected [131I]-labeled compound in heart of BDF1 female mice bearing subcutaneous Lewis lung carcinoma after 2 hours; type: ADME, organism-based; conditions: in vivo, iv; method in brief: as §2
[37] = system: Mus musculus; test: Biodistribution of intravenously injected [131I]-labeled compound in skin of BDF1 female mice bearing subcutaneous Lewis lung carcinoma after 24 hours; type: ADME, organism-based, Zone of skin; conditions: in vivo, iv; method in brief: as §3
[38] = system: Mus musculus; test: Biodistribution of intravenously injected [131I]-labeled compound in spleen of BDF1 female mice bearing subcutaneous Lewis lung carcinoma after 24 hours; type: ADME, organism-based; conditions: in vivo, iv; method in brief: as §3

Injected dose/g [1]: 0.34%
Injected dose/g [2]: 0.54%
Injected dose/g [3]: 0.37%
Injected dose/g [4]: 0.65%
Injected dose/g [5]: 0.52%
Injected dose/g [6]: 0.45%
Injected dose/g [7]: 0.51%
Injected dose/g [8]: 1.39%
Injected dose/g [9]: 0.28%
Injected dose/g [10]: 0.39%
Injected dose/g [11]: 0.79%
Injected dose/g [12]: 0.4%
Injected dose/g [13]: 0.23%
SMILES: O=c1[nH]c(=O)n([C@H]2O[C@@H](CO)[C@H](O)[C@H]2F)cc1Br

Injected dose/g [15]: 19%
Injected dose/g [16]: 5%
Injected dose/g [17]: 0.1%
Injected dose/g [18]: 7.3%
Injected dose/g [22]: 1.2%
Injected dose/g [24]: 1.3%
Injected dose/g [25]: 8.9%
Injected dose/g [26]: 4.1%
Injected dose/g [27]: 4.9%
Injected dose/g [28]: 1.8%
Injected dose/g [29]: 4.1%
Injected dose/g [30]: 7.5%
Injected dose/g [31]: 1.3%
Injected dose/g [32]: 4.6%
Injected dose/g [33]: 1.9%
Injected dose/g [34]: 2.4%
Injected dose/g [35]: 12%
Injected dose/g [36]: 5.7%
Injected dose/g [37]: 0.1%
Injected dose/g [38]: 0.5%
SMILES: O=c1[nH]c(=O)n([C@@H]2O[C@H](CO)[C@@H](O)[C@H]2F)cc1I
Radioactive constituents [14]: 37.4%
Radioactive constituents [19]: 0%
Radioactive constituents [20]: 90.8%
Radioactive constituents [21]: 3.5%
Radioactive constituents [23]: 0%
